Test [1] can be described thus: Inhibition of GST tagged human/mouse chimeric MCL-1 using biotin-DLRPEIRIAQELRIZIGDEFNETYTRR as substrate incubated for 40 mins followed by substrate addition measured after 4 hrs by AlphaSCREEN assay.
Test [2] in a line: Inhibition of GST tagged human BCL-XL deltaC25 using biotin-DLRPEIRIAQELRIZIGDEFNETYTRR as substrate […] measured after 4 hrs by AlphaSCREEN assay.
Test [3] in a line: Inhibition of GST tagged human BCL-XL deltaC25 by surface plasmon resonance assay.
Test [4] is described as follows: Inhibition of GST tagged human/mouse chimeric MCL-1 by surface plasmon resonance assay.
Test [5] is described as follows: Inhibition of human BCL-2 deltaC22 by surface plasmon resonance assay. Summed up: (§1)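 Biacore solution competition. Protein (10 nM) preincubated 2 h with compound (12.5−0.0001 μM, 10-step half-log series) in HEPES running buffer pH 7.4 with EDTA and 0.005% Tween 20. Injected over a CM5 chip carrying wild-type or inert mBIM BH3 peptide. IC₅₀ by nonlinear curve fit. GST tag removed from BCL-XL and MCL-1 before use.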

Test [6] can be described thus: Inhibition of mouse A1 deltaC20 P10K/C113S mutant by surface plasmon resonance assay. Summed up:
as §1

A short description of test [7]: Inhibition of human BCL-W deltaC23 C29S/A128E mutant by surface plasmon resonance assay. The procedure, abridged: as §1
The test system of test [8] is MEF. Kind of test: Cytotoxicity against wild type MEF cells assessed as release of cytochrome c from mitochondria FACS analysis. The conditions noted are these: Mus musculus. In kind it is functional, cell-based. The procedure, abridged:
(§2)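 MEFs at 1.5 × 10⁵ cells/well in FMA medium with 1% FCS, 3 h rest, then compounds for 18 h (final DMSO 0.25%) beside a vehicle control. Cells permeabilized with 0.025% digitonin on ice for 5 min, then fixed in 1% paraformaldehyde. Stained with anti-cytochrome c (1:100) and a PE secondary in saponin buffer. FL2 read on 10 000 events for % cells with low cytochrome c. Four experiments; multiple unpaired t test (Holm−Sidak, α = 0.01).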

For test [9], the system named is MEF. Kind of test: Cytotoxicity against MCL-1/BAX/BAK deficient MEF cells assessed as release of cytochrome c from mitochondria by FACS analysis. It counts as functional, cell-based. As to conditions: Mus musculus. Summed up: as §2
The test system of test [10] is MEF. Kind of test: Cytotoxicity against MCL deficient mouse embryonic fibroblast cells assessed as reduction in cell viability in presence of 1 % fetal calf serum measured after 24 hrs by propidium iodide staining based flow cytometric analysis. In kind it is functional. The procedure, abridged:
(§3)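 MEFs (WT, MCL-1−/−, MCL-1−/−/BAX−/−/BAK−/−) seeded at 1 × 10⁴ cells/well in FMA medium with 1% FCS, 24 h before dosing. Four-point dilutions: 0.168−0.00005 μM for ABT-737, 25−3.13 μM for others; final DMSO 0.2%, duplicate wells, 24 h. Cells stained with PI, flow cytometry on 1000 events. PI-negative fraction normalized to DMSO vehicle; EC₅₀ by nonlinear regression, mean ± SEM of three experiments.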

For test [11], the system named is MEF. Kind of test: Cytotoxicity against MCL-1deficient MEF cells assessed as release of cytochrome c from mitochondria at 25 uM FACS analysis. It counts as functional. Summed up:
as §2

The test system of test [12] is MEF. Kind of test: Cytotoxicity against MCL-1/BAX/BAK deficient mouse embryonic fibroblast cells assessed as reduction in cell viability in presence of 1 % fetal calf serum measured after 24 hrs propidium iodide staining based flow cytometric analysis. In kind it is functional. Summed up: as §3
Test [13] concerns MEF. Kind of test: Cytotoxicity against wild type mouse embryonic fibroblast cells assessed as reduction in cell viability in presence of 1 % fetal calf serum measured after 24 hrs propidium iodide staining based flow cytometric analysis. In kind it is functional. Summed up: as §3
The next test concerns COLO 205. Kind of test: Cytotoxicity against BCL-XL dependent human COLO205 cells assessed as reduction in cell viability measured after 48 hrs by CellTitre-Glo assay. It counts as functional, cell-based. Summed up:
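COLO205 cells (WT or BAK−/−/BAX−/−), kept in RPMI-1640 with 10% FCS, seeded at 3 × 10³ cells/well in medium with 10 or 1% FCS. Dosed one day later with six-point serial dilutions (0.0003−10 μM 1:8 for BH3 mimetics; 0.1−25 μM 1:3 for benzoylureas). Viability normalized to matched DMSO vehicle; EC₅₀ by curve fit.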

Test [14] deals with MEF. Kind of test: Cytotoxicity against mouse embryonic fibroblast cells assessed as reduction in cell viability in presence of 10 % fetal calf serum measured after 24 hrs propidium iodide staining based flow cytometric analysis. It counts as functional.
Test [15] relates to MEF. Kind of test: Cytotoxicity against MCL-1deficient MEF cells assessed as release of cytochrome c from mitochondria at 2.5 uM FACS analysis. It counts as functional, Mus musculus. Summed up:
as §2

The results in this text go back to ChEMBL document CHEMBL5038579, “Structure-Guided Development of Potent Benzoylurea Inhibitors of BCL-XL and BCL-2” (J Med Chem, 2021).

Molecules are shown by their SMILES. The source made the active and inactive calls. The calls are words filed in the database; no cut-off is given here.

Take `Cc1ccc(CN(C(=O)NCCSCc2ccccc2)C(=O)c2ccc(-c3ccccc3)cc2)cc1`: the IC50 in [1] and in test [2] was above 100 µM in each case.

In the case of `Cc1ccc(CN(C(=O)N[C@@H](CS(=O)(=O)CC23CC4CC(CC(C4)C2)C3)C(=O)O)C(=O)c2ccc(-c3ccccc3)cc2)cc1`, the IC50 in test [3] is 0.42 µM; in test [1], 6.1 µM; in test [4], above 12.5 µM; in [2], 0.19 µM; in test [5], 9.4 µM; in test [6], 6.8 µM. The same compound displayed a half-inhibitory concentration (IC50) in test [7] above 12.5 µM.

As to `Cc1ccc(CN(C(=O)N[C@@H](CS(=O)(=O)CC23CC4CC(CC(C4)C2)C3)C(=O)O)C(=O)c2ccc3c(c2)CCN(Cc2ccccc2-c2ccc(Cl)cc2)C3)cc1`, the IC50 in test [3] was 0.044 µM; in test [1], 1.8 µM; in [4] it was above 12.5 µM; in test [2], 0.04 µM; in test [5], 0.107 µM; in [6], 5.9 µM. Moreover, in test [7], the IC50 was above 12.5 µM.

Regarding `Cc1ccc(CN(C(=O)N[C@@H](CCCc2ccccc2)C(=O)O)C(=O)c2ccc(-c3ccccc3)cc2)cc1`, the IC50 in [1] amounted to 8 µM; in test [2] it was 1.09 µM.

`CCCN(C(=O)N[C@@H](CSCc1ccccc1)C(=O)O)C(=O)c1ccc(-c2ccccc2)cc1`: the result with MEF [8], in the test on MEF [9] and in the test on MEF [11] (Mus musculus) was inactive. Also, the values for the IC50 in test [1] and in test [2] were 28 µM and 31 µM, respectively. Also, the EC50 in the test with MEF [10] is above 25 µM.

Consider `Cc1ccc(CN(C(=O)N[C@@H](CSCc2ccccc2)C(=O)O)C(=O)c2ccc3c(c2)CCN(Cc2ccccc2-c2ccc(Cl)cc2)C3)cc1`, for which the IC50 in test [3] is 0.24 µM; in [1] it was 2 µM; in [4] it was above 12.5 µM; in test [2], 0.21 µM; in [5] it was 0.152 µM; in test [6] it was 4.6 µM. Also, the IC50 in [7] was 10 µM.

As to `Cc1ccc(CN(C(=O)N[C@@H](CS(=O)(=O)Cc2ccccc2)C(=O)O)C(=O)c2ccc3c(c2)CCN(Cc2ccccc2-c2ccc(Cl)cc2)C3)cc1`, the IC50 is 0.133 µM in test [3]; 5.3 µM in [1]; above 12.5 µM in test [4]; 0.17 µM in test [2]; 0.066 µM in test [5]; above 12.5 µM in test [6]. This compound also registered an IC50 in test [7] above 12.5 µM.

On to `CSC[C@H](NC(=O)N(Cc1ccc(C)cc1)C(=O)c1ccc(-c2ccccc2)cc1)C(=O)O`, for which the IC50 came out at 44 µM in test [1] and 13.1 µM in test [2].

Take `Cc1ccc(CN(C(=O)N[C@@H](COCc2ccccc2)C(=O)O)C(=O)c2ccc(-c3ccccc3)cc2)cc1`: the IC50 in test [1] stood at 11.8 µM; in [2], 0.38 µM.

In the case of `Cc1ccc(CN(C(=O)N[C@@H](CSCc2ccccc2)C(=O)O)C(=O)c2ccc(-c3ccccc3)cc2)cc1`, the IC50 in test [1] is 7.7 µM; in test [2], 0.51 µM.

For `Cc1ccc(CN(C(=O)N[C@@H](CS(=O)(=O)CC2CCCCC2)C(=O)O)C(=O)c2ccc3c(c2)CCN(Cc2ccccc2-c2ccc(Cl)cc2)C3)cc1`, the IC50 in [3] was 0.041 µM; in test [1] it was 1.8 µM; in test [4], above 12.5 µM; in test [2], 0.04 µM; in test [5], 0.018 µM; in test [6], 4.6 µM. This compound also displayed an IC50 in test [7] of 6.8 µM. Moreover, the outcome in the test on MEF [8], with MEF [9], with MEF [12], in the test with MEF [13], in the test on COLO 205 and with MEF [14] was inactive. In addition, the EC50 with MEF [10] came out at 19.2 µM. In addition, the Activity with MEF [11] was 30%.

For `Cc1ccc(CN(C(=O)N[C@@H](CSCc2ccccc2)C(=O)O)C(=O)c2ccc(-c3cccc(-c4ccccc4-c4ccc(Cl)cc4)c3)cc2)cc1`, the IC50 in [1] is 1.5 µM; in [2], 0.24 µM.

For the compound `CN(C)CC[C@H](CSc1ccccc1)Nc1ccc(S(=O)(=O)NC(=O)c2ccc(N3CCN(Cc4ccccc4-c4ccc(Cl)cc4)CC3)cc2)cc1[N+](=O)[O-]` [ABT 737], the IC50 in test [3] is below 0.00025 µM; in test [1] it was 40 µM; in [4] it was above 12.5 µM; in test [2], 0.004 µM; in test [5], below 0.00025 µM; in test [7], 0.012 µM. For the same compound, in the test on MEF [15], the Activity was above 90%. In addition, the EC50 in the test with MEF [10] stood at 0.013 µM. Moreover, the result in the test with MEF [12] and in the test with MEF [13] was inactive.

Consider `Cc1ccc(CN(C(=O)N[C@@H](CS(=O)(=O)CC2CCCCC2)C(=O)O)C(=O)c2ccc(-c3ccccc3)cc2)cc1`, for which the IC50 in [3] is 0.62 µM; in [1] it was 10 µM; in test [4], above 12.5 µM; in test [2], 0.46 µM; in [5], above 12.5 µM; in test [6], above 12.5 µM. This compound returned an IC50 in [7] above 12.5 µM.

Consider `COC(=O)[C@H](CSCc1ccccc1)NC(=O)N(Cc1ccc(C)cc1)C(=O)c1ccc(-c2ccccc2)cc1`, for which the IC50 in test [1] and in [2] was above 100 µM throughout.

With `Cc1ccc(CN(C(=O)N[C@@H](CS(=O)(=O)Cc2ccccc2)C(=O)O)C(=O)c2ccc(-c3ccccc3)cc2)cc1`, the IC50 in [3] is 1.8 µM; in test [1], 11.6 µM; in test [4], above 12.5 µM; in [2], 0.59 µM; in [5], above 12.5 µM; in [6], above 12.5 µM. For the same compound, in [7], the IC50 is above 12.5 µM.
